According to ChEMBL document CHEMBL2086296, “Synthesis of novel quinoline-2-one based chalcones of potential anti-tumor activity” (Eur J Med Chem, 2012):

Columns and labels:
[1] = system: HCT-15; experiment: (§1) Cytotoxicity against human HCT15 cells after 24 hrs by SRB assay; format: cell-based; settings: hct-15, 24 h
Procedure, shortened: (§2)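 NCI 60-cell screen. Cells grown in RPMI 1640 with 5% FBS and 2 mM L-glutamine, seeded at 5,000–40,000 cells/well, preincubated 24 h at 37 °C in 5% CO2. Drug stock in DMSO, diluted in medium with gentamicin; five final concentrations, 100, 10, 1.0, 0.1 and […]. Time-zero plates were TCA-fixed. Protein read by SRB staining; GI50, TGI and LC50 taken relative to time-zero.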

[2] = system: RPMI-8226; experiment: Cytotoxicity against human RPMI8226 cells after 24 hrs by SRB assay; format: functional; settings: RPMI-8226, 24 h
Procedure, shortened: (§3)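 NCI 60-line screen. Cells in RPMI 1640 with 5% FBS and 2 mM L-glutamine, seeded at 5,000–40,000 cells/well by doubling time, then incubated 24 h at 37 °C, 5% CO2 before dosing. Time-zero plates fixed with TCA at drug addition. DMSO stocks diluted in medium with gentamicin to five concentrations, […]. Protein read by SRB staining. GI50, TGI and LC50 derived relative to control and time-zero.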

[3] = system: SK-MEL-5; experiment: (§4) Cytotoxicity against human SK-MEL-5 cells after 24 hrs by SRB assay; format: cell-based; settings: sk-mel-5, 24 h; procedure, shortened: as §2
[4] = system: UACC-62; experiment: (§5) Cytotoxicity against human UACC62 cells after 24 hrs by SRB assay; format: cell-based; settings: uacc-62, 24 h
Procedure, shortened: (§6)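 NCI 60-cell-line screen: cells grown in RPMI 1640 with 5% FBS and 2 mM L-glutamine, seeded at 5,000–40,000 cells/well by doubling time, and preincubated 24 h at 37 °C in 5% CO2. Time-zero plates were TCA-fixed. DMSO stocks were diluted in medium with gentamicin to five concentrations (100, 10, 1.0, 0.1, […]). Protein was read by SRB, and GI50, TGI and LC50 were derived against time-zero.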

[5] = system: NCI-H226; experiment: Cytotoxicity against human NCI-H226 cells after 24 hrs by SRB assay; format: cell-based; settings: nci-h226, 24 h; procedure, shortened: as §2
[6] = system: CCRF-CEM; experiment: Cytotoxicity against human CCRF-CEM cells after 24 hrs by SRB assay; format: functional; procedure, shortened: as §3
[7] = system: NCI-H23; experiment: Cytotoxicity against human NCI-H23 cells after 24 hrs by SRB assay; format: functional; settings: NCI-H23, 24 h; procedure, shortened: as §3
[8] = system: OVCAR-8; experiment: (§7) Cytotoxicity against human OVCAR8 cells after 24 hrs by SRB assay; format: functional; settings: OVCAR-8, 24 h; procedure, shortened: as §3
[9] = system: HT-29; experiment: Cytotoxicity against human HT-29 cells after 24 hrs by SRB assay; format: functional; settings: HT-29, 24 h; procedure, shortened: as §3
[10] = system: RXF 393; experiment: Cytotoxicity against human RXF393 cells after 24 hrs by SRB assay; format: functional; settings: RXF 393, 24 h; procedure, shortened: as §3
[11] = system: EKVX; experiment: Cytotoxicity against human EKVX cells after 24 hrs by SRB assay; format: cell-based; procedure, shortened: as §2
[12] = system: CAKI-1; experiment: Cytotoxicity against human CAKI-1 cells after 24 hrs by SRB assay; format: cell-based; settings: caki-1, 24 h; procedure, shortened: as §2
[13] = system: A549; experiment: Cytotoxicity against human A549 cells after 24 hrs by SRB assay; format: cell-based; settings: a549, 24 h; procedure, shortened: as §2
[14] = system: NCI-H522; experiment: Cytotoxicity against human NCI-H522 cells after 24 hrs by SRB assay; format: cell-based; settings: nci-h522, 24 h; procedure, shortened: as §2
[15] = system: MDA-MB-468; experiment: Cytotoxicity against human MDA-MB-468 cells after 24 hrs by SRB assay; format: cell-based; settings: mda-mb-468, 24 h; procedure, shortened: as §2
[16] = system: MOLT-4; experiment: Cytotoxicity against human MOLT4 cells after 24 hrs by SRB assay; format: functional; settings: MOLT-4, 24 h; procedure, shortened: as §3
[17] = system: KM12; experiment: Cytotoxicity against human KM12 cells after 24 hrs by SRB assay; format: functional; settings: KM12, 24 h; procedure, shortened: as §3
[18] = system: SR; experiment: (§8) Cytotoxicity against human SR cells after 24 hrs by SRB assay; format: functional
Procedure, shortened: (§9)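 NCI 60-cell screen. Cells are grown in RPMI 1640 with 5% FBS and 2 mM L-glutamine and seeded at 5,000–40,000 cells/well according to doubling time. They are preincubated 24 h at 37 °C in 5% CO2, and Tz plates are TCA-fixed at drug addition. Drug stock is in DMSO, diluted in medium with gentamicin, and tested at five concentrations (100, 10, 1.0, 0.1, […]). Protein is read by SRB staining. GI50, TGI and LC50 are derived relative to time-zero and control wells.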

[19] = system: SNB-19; experiment: Cytotoxicity against human SNB19 cells after 24 hrs by SRB assay; format: cell-based; settings: snb-19, 24 h; procedure, shortened: as §6
[20] = system: SF-539; experiment: Cytotoxicity against human SF539 cells after 24 hrs by SRB assay; format: cell-based; settings: sf-539, 24 h; procedure, shortened: as §2
[21] = system: DU-145; experiment: Cytotoxicity against human DU145 cells after 24 hrs by SRB assay; format: cell-based; settings: du-145, 24 h; procedure, shortened: as §2
[22] = system: SR; experiment: as §8; format: cell-based; procedure, shortened: as §6
[23] = system: SK-OV-3; experiment: (§10) Cytotoxicity against human SKOV3 cells after 24 hrs by SRB assay; format: cell-based; settings: sk-ov-3, 24 h; procedure, shortened: as §6
[24] = system: MDA-MB-231; experiment: Cytotoxicity against human MDA-MB-231 cells after 24 hrs by SRB assay; format: functional; settings: MDA-MB-231, 24 h; procedure, shortened: as §3
[25] = system: ACHN; experiment: Cytotoxicity against human ACHN cells after 24 hrs by SRB assay; format: cell-based; procedure, shortened: as §2
[26] = system: OVCAR-8; experiment: as §7; format: cell-based; settings: ovcar-8, 24 h; procedure, shortened: as §2
[27] = system: UACC-62; experiment: as §5; format: functional; settings: UACC-62, 24 h; procedure, shortened: as §9
[28] = system: SN12C; experiment: Cytotoxicity against human SN12C cells after 24 hrs by SRB assay; format: functional; procedure, shortened: as §3
[29] = system: NCI-H460; experiment: Cytotoxicity against human NCI-H460 cells after 24 hrs by SRB assay; format: functional; settings: NCI-H460, 24 h; procedure, shortened: as §3
[30] = system: HOP-62; experiment: Cytotoxicity against human HOP62 cells after 24 hrs by SRB assay; format: functional; settings: HOP-62, 24 h; procedure, shortened: as §3
[31] = system: SK-OV-3; experiment: as §10; format: functional; settings: SK-OV-3, 24 h; procedure, shortened: as §3
[32] = system: SK-MEL-5; experiment: as §4; format: functional; settings: SK-MEL-5, 24 h; procedure, shortened: as §3
[33] = system: NCI/ADR-RES; experiment: Cytotoxicity against human NCI/ADR-RES cells after 24 hrs by SRB assay; format: functional; procedure, shortened: as §3
[34] = system: HCT-15; experiment: as §1; format: functional; settings: HCT-15, 24 h; procedure, shortened: as §3

O=C(/C=C/c1cc2ccccc2[nH]c1=O)/C=C/c1cc2ccccc2[nH]c1=O
LC50 [1]: > 100 µM | GI50 [2]: 0.341 µM | TGI [2]: > 100 µM | LC50 [3]: > 100 µM | LC50 [4]: > 100 µM | LC50 [5]: > 100 µM | GI50 [6]: 0.697 µM | TGI [6]: > 100 µM | GI50 [7]: 2.42 µM | TGI [7]: 87.7 µM | GI50 [8]: 2.6 µM | TGI [8]: > 100 µM | GI50 [9]: 0.483 µM | TGI [9]: 1.78 µM | GI50 [10]: 1.79 µM | TGI [10]: 3.73 µM | LC50 [11]: > 100 µM | LC50 [12]: > 100 µM | LC50 [13]: > 100 µM | LC50 [14]: > 100 µM | LC50 [15]: > 100 µM | GI50 [16]: 2.27 µM | TGI [16]: > 100 µM | GI50 [17]: 0.494 µM | TGI [17]: 1.83 µM | GI50 [18]: 1.14 µM | TGI [18]: > 100 µM | LC50 [19]: > 100 µM | LC50 [20]: > 100 µM | LC50 [21]: > 100 µM | LC50 [22]: > 100 µM | LC50 [23]: > 100 µM | GI50 [24]: 3.49 µM | TGI [24]: > 100 µM | LC50 [25]: > 100 µM | LC50 [26]: > 100 µM | GI50 [27]: 4.61 µM | TGI [27]: > 100 µM | GI50 [28]: 2.66 µM | TGI [28]: > 100 µM | GI50 [29]: 4.63 µM | TGI [29]: > 100 µM | GI50 [30]: 3.65 µM | TGI [30]: > 100 µM | GI50 [31]: 18.1 µM | TGI [31]: > 100 µM | GI50 [32]: 5.63 µM | TGI [32]: > 100 µM | GI50 [33]: > 100 µM | TGI [33]: > 100 µM | GI50 [34]: 2.02 µM | TGI [34]: > 100 µM
